Results: ChEMBL document CHEMBL1811834, “Synthesis and antimalarial activity of new heterocyclic hybrids based on chloroquine and thiazolidinone scaffolds” (Bioorg Med Chem, 2011)

Legend:
HepG2 [1] = experiment: Cytotoxicity against human HepG2 cells at 23 uM after 24 hrs by MTT assay; format: cell-based; settings: hepg2, 24 h
J774 [2] = experiment: Cytotoxicity against mouse macrophage J774 cells at 23 uM after 24 hrs by MTT assay; format: cell-based; settings: j774, 24 h
Plasmodium falciparum [3] = experiment: Antimalarial activity against erythrocytic stage multidrug-resistant Plasmodium falciparum Dd2 after 48 hrs by fluorescence spectrophotometer; format: functional, organism-based; settings: Dd2, 48 h
[4] = Inhibition of beta-hematine formation after 18 to 24 hrs by ferriprotoporphyrin 9 biomineralization inhibition test; format: functional
Procedure, shortened: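 Haemin chloride (0.5 mg/mL, freshly dissolved in DMSO) was mixed with 10 mg/mL compound solution or solvent in 0.5 M sodium acetate pH 4.4 and incubated 18–24 h at 37 °C. IC₅₀ is the mean of two experiments in triplicate.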

Plasmodium falciparum [5] = experiment: Antimalarial activity against erythrocytic stage chloroquine-sensitive Plasmodium falciparum 3D7 after 48 hrs by fluorescence spectrophotometer; format: functional, organism-based; settings: 3D7, 48 h
HepG2 [6] = experiment: Cytotoxicity against human HepG2 cells at 37 uM after 24 hrs by MTT assay; format: cell-based; settings: hepg2, 24 h
Procedure, shortened: (§1)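 5 × 10⁴ cells/well were exposed to compound for 24 h. Medium was then removed and MTT (0.4 mg/mL in PBS) added for 1 h. Crystals were dissolved in DMSO and read at 595 nm. % toxicity = (OD control − OD compound)/OD control × 100.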

Plasmodium berghei = experiment: Antimalarial activity against Plasmodium berghei str. ANKA infected in NMRI mouse at 10 mg/kg/day, ip for three days measured on day 4 by Giemsa staining; format: functional; settings: route intraperitoneal
Procedure, shortened: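 NMRI male mice (20 ± 2 g, groups of five) inoculated on day 0 with 2 × 10⁷ RBCs infected with P. berghei ANKA erythrocytic stages. Two hours later, i.p. dosing at 10 mg/kg/day in DMSO, continued days 1–3.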

J774 [7] = experiment: Cytotoxicity against mouse macrophage J774 cells at 37 uM after 24 hrs by MTT assay; format: cell-based; settings: j774, 24 h; procedure, shortened: as §1
HepG2 [8] = experiment: Cytotoxicity against human HepG2 cells at 19 uM after 24 hrs by MTT assay; format: cell-based; settings: hepg2, 24 h; procedure, shortened: as §1
J774 [9] = experiment: Cytotoxicity against mouse macrophage J774 cells at 19 uM after 24 hrs by MTT assay; format: cell-based; settings: j774, 24 h; procedure, shortened: as §1

Row | SMILES | Activity (HepG2 [1]) [%] | Activity (J774 [2]) [%] | IC50 (Plasmodium falciparum [3]) [nM] | IC50 [4] [nM] | IC50 (Plasmodium falciparum [5]) [nM] | Activity (HepG2 [6]) [%] | inhibition in vivo at 10 mg/kg/day (Plasmodium berghei) [%] | Activity (J774 [7]) [%] | Activity (HepG2 [8]) [%] | Activity (J774 [9]) [%]
1 | O=C1CSC(c2ccc3c(c2)OCO3)N1CCNc1ccnc2cc(Cl)ccc12 (stereo not given) | 25.53 | 47.93 | 750 | 58400 | 510 | – | – | – | – | –
2 | Clc1ccc2c(NCc3ccccc3)ccnc2c1 | – | – | 330 | 46500 | 300 | 46.58 | 25 | 0 | – | –
3 | CCN(CC)CCCC(C)Nc1ccnc2cc(Cl)ccc12 (stereo not given) [CHLOROQUINE] | – | – | – | 22300 | – | – | 100 | – | 0 | 0
